pKd, pKi: −log10 of the molar value. Like-named read-outs stand apart in the source and are kept apart here. Marks after values point to notes of the source that are not given here. Each block holds one compound with its values, some of them ahead of it.
Tests used:
CYP2E1 [1] = target: T1, CYP2E1 (Homo sapiens, UniProt P05181); assay: Extended CYP2E1-pNP inhibition profiling; assay type: biochemical; conditions: additive up to 50 µmol/L
Target sequence in this assay (P05181 whole entry): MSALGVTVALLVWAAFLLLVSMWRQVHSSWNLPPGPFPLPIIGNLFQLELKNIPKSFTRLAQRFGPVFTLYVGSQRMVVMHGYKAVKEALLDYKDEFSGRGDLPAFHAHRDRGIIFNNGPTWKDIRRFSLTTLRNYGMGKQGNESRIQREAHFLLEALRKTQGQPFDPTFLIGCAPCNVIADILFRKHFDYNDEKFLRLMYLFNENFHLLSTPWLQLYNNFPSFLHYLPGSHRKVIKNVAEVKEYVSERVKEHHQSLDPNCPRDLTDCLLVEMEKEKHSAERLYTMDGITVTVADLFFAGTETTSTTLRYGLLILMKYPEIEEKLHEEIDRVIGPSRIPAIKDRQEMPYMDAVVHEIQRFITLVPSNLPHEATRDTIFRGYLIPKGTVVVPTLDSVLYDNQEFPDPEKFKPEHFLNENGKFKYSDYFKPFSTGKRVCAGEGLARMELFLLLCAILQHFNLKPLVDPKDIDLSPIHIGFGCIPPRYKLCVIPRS
Target sequence in this assay (P16435 2-677 partner): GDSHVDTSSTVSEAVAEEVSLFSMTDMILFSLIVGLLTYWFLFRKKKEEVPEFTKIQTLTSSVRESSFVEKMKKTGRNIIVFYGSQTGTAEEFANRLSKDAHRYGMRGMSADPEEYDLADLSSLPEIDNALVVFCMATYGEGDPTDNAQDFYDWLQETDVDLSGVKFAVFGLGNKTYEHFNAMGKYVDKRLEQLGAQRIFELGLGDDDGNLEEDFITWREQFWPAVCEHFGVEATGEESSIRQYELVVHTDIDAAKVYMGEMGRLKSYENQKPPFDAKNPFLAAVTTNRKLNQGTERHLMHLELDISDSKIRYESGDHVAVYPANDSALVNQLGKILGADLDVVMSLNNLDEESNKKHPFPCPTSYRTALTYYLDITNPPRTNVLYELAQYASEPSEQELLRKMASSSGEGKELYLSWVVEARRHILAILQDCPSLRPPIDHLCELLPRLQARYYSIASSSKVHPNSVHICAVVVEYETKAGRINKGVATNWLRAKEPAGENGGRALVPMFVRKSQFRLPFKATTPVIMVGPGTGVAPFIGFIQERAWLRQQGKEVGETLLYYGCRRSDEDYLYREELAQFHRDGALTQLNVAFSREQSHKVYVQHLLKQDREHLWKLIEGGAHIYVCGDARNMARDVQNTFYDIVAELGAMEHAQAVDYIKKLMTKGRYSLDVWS
Target sequence in this assay (P00167 2-134 partner): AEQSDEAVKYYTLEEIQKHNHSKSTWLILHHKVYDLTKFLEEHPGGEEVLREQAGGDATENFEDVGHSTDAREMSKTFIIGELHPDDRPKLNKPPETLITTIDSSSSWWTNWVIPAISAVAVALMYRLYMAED

Escherichia coli DH5α [2] = assay: Growth of E coli DH5α transformed with pBTR1; assay type: cell-based; conditions: 4 hours, control = 100
B megaterium MTCC 428 = assay: Growth; assay type: cell-based, Bacillus megaterium
E coli DH5α = assay: Growth; assay type: cell-based, Escherichia coli
Escherichia coli DH5α [3] = conditions: 6 hours, control = 100
CYP2E1 [4] = target: T1, CYP2E1; assay: CYP2E1 baculosome pNP hydroxylation; assay type: biochemical; conditions: for Effect on pNC formation: earlier time (10 minutes)
Target sequence in this assay (P05181 whole entry): as the sequence (P05181 whole entry) above

CYP2E1 [5] = target: T1, CYP2E1; assay: Simulation of hydroxylating activities of CYP2E1 with DROS; assay type: biochemical; conditions: after 10 minutes; for Concentration of hydroxylated product, Control, Cyt b 5 + pNP: Cyt b5, without CYP2E1; for Concentration of hydroxylated product, CYP2E1, pNP: pNP 25 µmol/L, with CYP2E1; for Concentration of hydroxylated product, CYP2E1, Cyt b 5 + pNP: with CYP2E1 and Cyt b5; for Concentration of hydroxylated product, Control, pNP: without CYP2E1
Procedure, shortened: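 Reconstituted hydroxylation with diffusible oxygen species used initial pNP 25 µmol/L, DLPC 20 µmol/L and CYP2E1 100 nmol/L (omitted in controls). When present: NADPH 200 µmol/L, CPR 200 nmol/L, Cyt b5 200 nmol/L, H2O2 32 µmol/L, or KO2 ≤16 µmol/L. KO2 was added from a DMSO/15-crown ether substock, giving ~1% DMSO/crown ether in the reaction. Hydroxylated product (nmol/L) was measured after 10 min.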
Target sequence in this assay (P05181 whole entry): as above
Target sequence in this assay (P16435 2-677 partner): as the sequence (P16435 2-677 partner) above
Target sequence in this assay (P00167 2-134 partner): as the sequence (P00167 2-134 partner) above

CYP2E1 [6] = conditions: enzyme taken at 0.1 µmol/L; cited from earlier work

Structure (SMILES): Cn1c(=O)[nH]c(=O)c2[nH]cnc21 [3-Methylxanthine (MetXan), 3-Methylxanthine]
Effect on pNP reactions (CYP2E1 [1]): did not significantly perturb/inhibit

Structure (SMILES): Nc1nc[nH]n1 [Amitrol, amitrol]
Relative growth density (Escherichia coli DH5α [2]; amitrol 10^−3 M, + IPTG): 60 (9)
Relative growth density (Escherichia coli DH5α [2]; amitrol 10^−3 M, − IPTG): 94 (4)
Relative growth density (Escherichia coli DH5α [2]; amitrol 10^−6 M, + IPTG): 70 (6)
Relative growth density (Escherichia coli DH5α [2]; amitrol 10^−6 M, − IPTG): 103 (10)
Relative growth density (Escherichia coli DH5α [2]; amitrol 10^−9 M, + IPTG): 63 (5)
Relative growth density (Escherichia coli DH5α [2]; amitrol 10^−9 M, − IPTG): 103 (3)
Relative growth density (Escherichia coli DH5α [2]; amitrol 10^−12 M, + IPTG): 51 (4)
Relative growth density (Escherichia coli DH5α [2]; amitrol 10^−12 M, − IPTG): 50 (2)

Structure (SMILES): [N-]=[N+]=[N-] [Azide, azide]
Effect on growth (B megaterium MTCC 428; azide 10^−6 to 10^−12 M): did not impact
Effect on growth (B megaterium MTCC 428; azide at mmol/L ranges): very effective in curbing the growth
Effect on growth (E coli DH5α; azide at mmol/L ranges, compared with B megaterium): much less harsh
Effect on growth (E coli DH5α; nmol/L concentration of azide): inhibitory
Effect on growth (E coli DH5α; µmol/L concentration of azide): no inhibition whatsoever
Relative growth density (Escherichia coli DH5α [3]; azide 10^−3 M, + IPTG): 24 (3)
Relative growth density (Escherichia coli DH5α [3]; azide 10^−3 M, − IPTG): 12 (5)
Relative growth density (Escherichia coli DH5α [3]; azide 10^−6 M, + IPTG): 79 (5)
Relative growth density (Escherichia coli DH5α [3]; azide 10^−6 M, − IPTG): 97 (7)
Relative growth density (Escherichia coli DH5α [3]; azide 10^−9 M, + IPTG): 29 (6)
Relative growth density (Escherichia coli DH5α [3]; azide 10^−9 M, − IPTG): 41 (6)
Relative growth density (Escherichia coli DH5α [3]; azide 10^−12 M, + IPTG): 32 (3)
Relative growth density (Escherichia coli DH5α [3]; azide 10^−12 M, − IPTG): 107 (8)

pKi (CYP2E1 [4]; Ki Competitive, Cheng-Prusoff from IC50, KM 14 µmol/L): 5.06
pKi (CYP2E1 [4]; Ki Noncompetitive, calculated from IC50 (website)): 4.15
Ki Uncompetitive (CYP2E1 [4]; calculated from IC50 (website)): 62.3 µM
Inhibition at 10 nmol/L compared to 1 µmol/L (CYP2E1 [4]; initial sampling time): greater extent of inhibition
Structure (SMILES): CCc1oc2ccccc2c1C(=O)c1ccc(O)cc1 [Bzr, benzarone]

Structure (SMILES): N[C@@H](Cc1cc(I)c(O)c(I)c1)C(=O)O [DIT, diiodotyrosine]
Effect on pNC formation (CYP2E1 [4]; 10 nmol/L additive): enhanced reactions
Effect on pNC formation (CYP2E1 [4]; high/higher additive concentrations): inhibited pNC formation

Structure (SMILES): OO [H2O2]
Concentration of hydroxylated product, Control, Cyt b 5 + pNP (CYP2E1 [5]): Nil
Concentration of hydroxylated product, CYP2E1, pNP (CYP2E1 [5]): <10 nmol/L
Concentration of hydroxylated product, CYP2E1, Cyt b 5 + pNP (CYP2E1 [5]): ∼74 nmol/L
Concentration of hydroxylated product, Control, pNP (CYP2E1 [5]): Nil

Ki Uncompetitive (CYP2E1 [4]; calculated from IC50 (website)): 100.9 µM
pKi (CYP2E1 [4]; read-out: Ki Competitive, Cheng-Prusoff from IC50, KM 14 µmol/L): 4.85
pKi (CYP2E1 [4]; read-out: Ki Noncompetitive, calculated from IC50 (website)): 3.94
Structure (SMILES): CCc1oc2ccccc2c1C(=O)c1ccc(OC)cc1 [MeOBzr, methoxybenzarone]

Concentration of hydroxylated product, Control, Cyt b 5 + pNP (CYP2E1 [5]): ∼70^b nmol/L
Concentration of hydroxylated product, CYP2E1, pNP (CYP2E1 [5]): ∼104^b nmol/L
Concentration of hydroxylated product, CYP2E1, Cyt b 5 + pNP (CYP2E1 [5]): ∼499^b nmol/L
Concentration of hydroxylated product, Control, pNP (CYP2E1 [5]): ∼88^b nmol/L
Structure (SMILES): [O]O [O2 ^˙−]

Structure (SMILES): c1ccc2[nH]ncc2c1 [indazole]
pKd (CYP2E1 [6]): 8.30

Km (CYP2E1 [4]; read-out: 2E1-pNP KM, substrate constant used for Cheng-Prusoff): 14 µM
Structure (SMILES): O=[N+]([O-])c1ccc(O)cc1 [pNP, para-nitrophenol]

— paper PMC5946624 (Dose-Response, 2018)
